≈ marks a conversion by molar mass, not a printed value. Calls of active or inactive are those of the source. No cut-off for these calls is given here.
Each molecule was assayed on Salmonella (assay: Bacteriostatic activity against Salmonella ATCC 12022 at 1X to 4XMIC measured after 2 to 24 hrs by time-kill assay). Details: time 2-24 hrs.
Type: functional, organism-based

**Q.** Which Activity does the source give for `CC1CCc2c(sc(NC(=O)c3ccccc3I)c2C(=O)O)C1` (stereo unspecified) here?
**A.** Active

These molecules were tested on Pseudomonas aeruginosa (assay: Bacteriostatic activity against Pseudomonas aeruginosa ATCC 27853 at 1X to 4XMIC measured after 2 to 24 hrs by time-kill assay). Details: time 2-24 hrs.
Type: functional, organism-based

**Q.** `CC1CCc2c(sc(NC(=O)c3ccccc3I)c2C(=O)O)C1` (stereo unspecified) was tested. Which Activity did it give?
**A.** Active

The molecules below were run on Salmonella (assay: Antibacterial activity against Salmonella ATCC 12022 assessed as reduction in living bacterial cell counts at 1X to 4XMIC measured within 2 hrs by time-kill assay). Details: not given.
Type: functional, organism-based

**Q.** For `CC1CCc2c(sc(NC(=O)c3ccccc3I)c2C(=O)O)C1` (stereo unspecified), which Activity is on record?
**A.** Active

Each molecule was assayed on Salmonella (assay: Antibacterial activity against Salmonella ATCC 12022 assessed as inhibition of bacterial growth by standard broth microdilution method). Details: not given.
Type: functional
Summary of the method: (§1)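 Broth microdilution in 96-well plates. Overnight culture (5 μl) moved into 5 ml fresh medium and grown to log phase, then diluted to 2 × 10^6 CFU ml−1. Each well received 100 μl cell suspension plus 100 μl of compound at various concentrations (200 μl final). Read-out was MIC. Run three times.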

**Q.** How did the MIC turn out when `CC1CCc2c(sc(NC(=O)c3ccccc3)c2C(=O)O)C1` (stereo unspecified) was run?
**A.** 1.56 µM (≈ 0.492 µg/mL)

**Q.** For `CC1CCc2c(sc(NC(=O)c3cc(Cl)ccc3F)c2C(=O)O)C1` (stereo unspecified), which MIC is on record?
**A.** 1.33 µM (≈ 0.489 µg/mL)

**Q.** `Cc1ccc(C(=O)Nc2sc3c(c2C(=O)O)CCC(C)C3)c(C)c1` (stereo unspecified) was tested. Which MIC did it give?
**A.** 1.43 µM (≈ 0.491 µg/mL)

**Q.** For `CCC1CCc2c(sc(NC(=O)c3ccc(F)cc3F)c2C(=O)O)C1` (stereo unspecified), which MIC is on record?
**A.** 1.71 µM (≈ 0.625 µg/mL)

**Q.** How did the MIC turn out when `CCC1CCc2c(sc(NC(=O)c3ccc(Cl)cc3)c2C(=O)O)C1` (stereo unspecified) was run?
**A.** 1.72 µM (≈ 0.626 µg/mL)

**Q.** How did the MIC turn out when `CC1CCc2c(sc(NC(=O)c3ccc(F)cc3)c2C(=O)O)C1` (stereo unspecified) was run?
**A.** 1.47 µM (≈ 0.49 µg/mL)

**Q.** With `CCC1CCc2c(sc(NC(=O)c3cc([N+](=O)[O-])cc([N+](=O)[O-])c3)c2C(=O)O)C1` (stereo unspecified) as the molecule, how does the MIC read?
**A.** 1.49 µM (≈ 0.625 µg/mL)

**Q.** Which MIC does the source give for `CC1CCc2c(sc(NC(=O)c3c(F)cccc3F)c2C(=O)O)C1` (stereo unspecified) here?
**A.** 1.4 µM (≈ 0.492 µg/mL)

**Q.** Which MIC does the source give for `CCC1CCc2c(sc(NC(=O)c3ccc(C)cc3C)c2C(=O)O)C1` (stereo unspecified) here?
**A.** 1.75 µM (≈ 0.626 µg/mL)

**Q.** For `CC1CCc2c(sc(NC(=O)c3ccccc3I)c2C(=O)O)C1` (stereo unspecified), which MIC is on record?
**A.** 0.54 µM (≈ 0.238 µg/mL)

What follows are molecules tested on Pseudomonas aeruginosa (assay: Antibacterial activity against Pseudomonas aeruginosa ATCC 27853 assessed as inhibition of bacterial growth at 0.5XMIC measured for 24 hrs by time-kill assay). Details: not given.
Type: functional, organism-based

**Q.** `CC1CCc2c(sc(NC(=O)c3ccccc3I)c2C(=O)O)C1` (stereo unspecified) was tested. Which Activity did it give?
**A.** inactive

Each molecule was assayed on Escherichia coli (assay: Antibacterial activity against Escherichia coli ATCC 25922 assessed as inhibition of bacterial growth by standard broth microdilution method). Details: not given.
Type: functional
Summary of the method: as §1

**Q.** How did the MIC turn out when `CC1CCc2c(sc(NC(=O)c3ccccc3)c2C(=O)O)C1` (stereo unspecified) was run?
**A.** 1.56 µM (≈ 0.492 µg/mL)

**Q.** For `CC1CCc2c(sc(NC(=O)c3cc(Cl)ccc3F)c2C(=O)O)C1` (stereo unspecified), which MIC is on record?
**A.** 1.33 µM (≈ 0.489 µg/mL)

**Q.** Which MIC does the source give for `Cc1ccc(C(=O)Nc2sc3c(c2C(=O)O)CCC(C)C3)c(C)c1` (stereo unspecified) here?
**A.** 5.69 µM (≈ 1.95 µg/mL)

**Q.** With `CCC1CCc2c(sc(NC(=O)c3ccc(F)cc3F)c2C(=O)O)C1` (stereo unspecified) as the molecule, how does the MIC read?
**A.** 1.71 µM (≈ 0.625 µg/mL)

**Q.** How did the MIC turn out when `CCC1CCc2c(sc(NC(=O)c3ccc(Cl)cc3)c2C(=O)O)C1` (stereo unspecified) was run?
**A.** 3.44 µM (≈ 1.25 µg/mL)

**Q.** With `CC1CCc2c(sc(NC(=O)c3ccc(F)cc3)c2C(=O)O)C1` (stereo unspecified) as the molecule, how does the MIC read?
**A.** 1.47 µM (≈ 0.49 µg/mL)

**Q.** Which MIC does the source give for `CCC1CCc2c(sc(NC(=O)c3cc([N+](=O)[O-])cc([N+](=O)[O-])c3)c2C(=O)O)C1` (stereo unspecified) here?
**A.** 1.49 µM (≈ 0.625 µg/mL)

**Q.** `CC1CCc2c(sc(NC(=O)c3c(F)cccc3F)c2C(=O)O)C1` (stereo unspecified) was tested. Which MIC did it give?
**A.** 11.1 µM (≈ 3.9 µg/mL)

**Q.** How did the MIC turn out when `CCC1CCc2c(sc(NC(=O)c3ccc(C)cc3C)c2C(=O)O)C1` (stereo unspecified) was run?
**A.** 3.5 µM (≈ 1.25 µg/mL)

**Q.** `CC1CCc2c(sc(NC(=O)c3ccccc3I)c2C(=O)O)C1` (stereo unspecified) was tested. Which MIC did it give?
**A.** 1.11 µM (≈ 0.49 µg/mL)

These molecules were tested on Salmonella (assay: Antibacterial activity against Salmonella ATCC 12022 assessed as inhibition of bacterial growth at 0.5XMIC measured for 24 hrs by time-kill assay). Details: not given.
Type: functional, organism-based

**Q.** Which Activity does the source give for `CC1CCc2c(sc(NC(=O)c3ccccc3I)c2C(=O)O)C1` (stereo unspecified) here?
**A.** inactive

These molecules were tested on Pseudomonas aeruginosa (assay: Antibacterial activity against Pseudomonas aeruginosa ATCC 27853 assessed as reduction in living bacterial cell counts at 1X to 4XMIC measured within 2 hrs by time-kill assay). Details: not given.
Type: functional, organism-based

**Q.** For `CC1CCc2c(sc(NC(=O)c3ccccc3I)c2C(=O)O)C1` (stereo unspecified), which Activity is on record?
**A.** Active

Each molecule was assayed on Pseudomonas aeruginosa (assay: Antibacterial activity against Pseudomonas aeruginosa ATCC 27853 assessed as inhibition of bacterial growth by standard broth microdilution method). Details: not given.
Type: functional
Summary of the method: as §1

**Q.** With `CC1CCc2c(sc(NC(=O)c3ccccc3)c2C(=O)O)C1` (stereo unspecified) as the molecule, how does the MIC read?
**A.** 1.56 µM (≈ 0.492 µg/mL)

**Q.** `CC1CCc2c(sc(NC(=O)c3cc(Cl)ccc3F)c2C(=O)O)C1` (stereo unspecified) was tested. Which MIC did it give?
**A.** 1 µM (≈ 0.368 µg/mL)

**Q.** With `Cc1ccc(C(=O)Nc2sc3c(c2C(=O)O)CCC(C)C3)c(C)c1` (stereo unspecified) as the molecule, how does the MIC read?
**A.** 1.43 µM (≈ 0.491 µg/mL)

**Q.** How did the MIC turn out when `CCC1CCc2c(sc(NC(=O)c3ccc(F)cc3F)c2C(=O)O)C1` (stereo unspecified) was run?
**A.** 1.71 µM (≈ 0.625 µg/mL)

**Q.** For `CCC1CCc2c(sc(NC(=O)c3ccc(Cl)cc3)c2C(=O)O)C1` (stereo unspecified), which MIC is on record?
**A.** 3.44 µM (≈ 1.25 µg/mL)

**Q.** Which MIC does the source give for `CC1CCc2c(sc(NC(=O)c3ccc(F)cc3)c2C(=O)O)C1` (stereo unspecified) here?
**A.** 0.72 µM (≈ 0.24 µg/mL)

**Q.** `CCC1CCc2c(sc(NC(=O)c3cc([N+](=O)[O-])cc([N+](=O)[O-])c3)c2C(=O)O)C1` (stereo unspecified) was tested. Which MIC did it give?
**A.** 1.49 µM (≈ 0.625 µg/mL)

**Q.** With `CC1CCc2c(sc(NC(=O)c3c(F)cccc3F)c2C(=O)O)C1` (stereo unspecified) as the molecule, how does the MIC read?
**A.** 1.4 µM (≈ 0.492 µg/mL)

**Q.** `CCC1CCc2c(sc(NC(=O)c3ccc(C)cc3C)c2C(=O)O)C1` (stereo unspecified) was tested. Which MIC did it give?
**A.** 1.75 µM (≈ 0.626 µg/mL)

**Q.** With `CC1CCc2c(sc(NC(=O)c3ccccc3I)c2C(=O)O)C1` (stereo unspecified) as the molecule, how does the MIC read?
**A.** 1 µM (≈ 0.441 µg/mL)

These molecules were tested on Staphylococcus aureus (assay: Antibacterial activity against Staphylococcus aureus ATCC 25923 assessed as inhibition of bacterial growth by standard broth microdilution method). Details: not given.
Type: functional
Summary of the method: as §1

**Q.** How did the MIC turn out when `CC1CCc2c(sc(NC(=O)c3ccccc3)c2C(=O)O)C1` (stereo unspecified) was run?
**A.** 99.2 µM (≈ 31.3 µg/mL)

**Q.** How did the MIC turn out when `CC1CCc2c(sc(NC(=O)c3cc(Cl)ccc3F)c2C(=O)O)C1` (stereo unspecified) was run?
**A.** 2.66 µM (≈ 0.978 µg/mL)

**Q.** Which MIC does the source give for `Cc1ccc(C(=O)Nc2sc3c(c2C(=O)O)CCC(C)C3)c(C)c1` (stereo unspecified) here?
**A.** 1.43 µM (≈ 0.491 µg/mL)

**Q.** Which MIC does the source give for `CCC1CCc2c(sc(NC(=O)c3ccc(F)cc3F)c2C(=O)O)C1` (stereo unspecified) here?
**A.** 3.42 µM (≈ 1.25 µg/mL)

**Q.** `CCC1CCc2c(sc(NC(=O)c3ccc(Cl)cc3)c2C(=O)O)C1` (stereo unspecified) was tested. Which MIC did it give?
**A.** 3.44 µM (≈ 1.25 µg/mL)

**Q.** With `CC1CCc2c(sc(NC(=O)c3ccc(F)cc3)c2C(=O)O)C1` (stereo unspecified) as the molecule, how does the MIC read?
**A.** 1.47 µM (≈ 0.49 µg/mL)

**Q.** `CCC1CCc2c(sc(NC(=O)c3cc([N+](=O)[O-])cc([N+](=O)[O-])c3)c2C(=O)O)C1` (stereo unspecified) was tested. Which MIC did it give?
**A.** 2.98 µM (≈ 1.25 µg/mL)

**Q.** For `CC1CCc2c(sc(NC(=O)c3c(F)cccc3F)c2C(=O)O)C1` (stereo unspecified), which MIC is on record?
**A.** 1.4 µM (≈ 0.492 µg/mL)

**Q.** Which MIC does the source give for `CCC1CCc2c(sc(NC(=O)c3ccc(C)cc3C)c2C(=O)O)C1` (stereo unspecified) here?
**A.** 3.5 µM (≈ 1.25 µg/mL)

**Q.** How did the MIC turn out when `CC1CCc2c(sc(NC(=O)c3ccccc3I)c2C(=O)O)C1` (stereo unspecified) was run?
**A.** 1.11 µM (≈ 0.49 µg/mL)

From ChEMBL document CHEMBL5230163, “Design, synthesis and antibacterial evaluation of a novel class of tetrahydrobenzothiophene derivatives” (2023)
